PolyA inh: blocks polyadenylation in yeast reporter cells; S. cerevisiae SKY197-pL101 polyadenylation reporter, beta-gal luminescence; efflux-impaired pdr1/pdr3 knockout yeast; score 100 = 6 SD above DMSO; activity score, % at 12 µM; hit rate 0.02% among 300,000;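 active = lowest replicate activity score at least 50, where 100 means six control SD above control mean; inconclusive = lowest score under 50 but half or more replicates reach 50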;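 also: yeast exposed to compound for 9 h at 30 °C; higher score means more reporter readthrough which indicates perturbed polyadenylation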
Calb FLC: affects C. albicans growth with fluconazole | AID 1979 | hit rate 0.57% among 300,000 | growth inhibition, % (test concentration not listed) | C. albicans CaCi-2 (fluconazole-resistant clinical isolate) + fluconazole, Alamar Blue growth, 48 h;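 active = growth inhibition above about 58% in most replicates, limit read from the data, passing the limit was not always enough; inconclusive = exactly half the replicates above a set limit; inactive = most replicates below a set limit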;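 also: all wells also contain fluconazole at 8 µg/ml as a sub-toxic cotreatment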
NALP3 yeast inh: NALP3 inhibition in yeast; Yeast reconstituted NLRP3/ASC/caspase-1, beta-gal luminescence, 24 h; inhibition, % at 10 µM; hit rate 0.39% among 330,000; AID 2825;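 active = inhibition of 50% or more; inactive = inhibition below 50%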
NALP1 inh: inhibitors of NALP1 inflammasome in yeast; S. cerevisiae NALP1/ASC/caspase-1 growth, X-gal OD620, 72 h; inhibition, % at 10 µM; hit rate 0.61% among 280,000; AID 2071; in the data active = inhibition mostly above about 24%, no sharp cut-off; inactive = mostly below about 32%
T cruzi inh: T. cruzi replication inhibition; inhibition, % (test concentration not listed); T. cruzi beta-gal in NIH3T3, luminescence, 90 h; hit rate 1.4% among 300,000;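 active = mean inhibition across valid replicates above about 55%, limit read from the data; inconclusive = mean below that limit but half or more replicates reach it; inactive = mean below it, under half of replicates reach it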;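 also: signal also drops with host cell toxicity which is not excluded here; higher percent means less beta-gal luminescence so fewer parasites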
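Test system: β-gal T. cruzi (Tulahuen C4) inside NIH/3T3 cells / Quantity: 5,000 cells/well / Measured by: luminescence from GalScreen with 0.05% NP40, read after 60 min / Medium: DMEM plus 2% FBS / Measure: parasite load inhibition, % / Reagent: Tulahuen C4 trypomastigotes, 5000/well / Schedule: co-culture of at least 90 h after 3 h attachment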
Lmaj promast: reduces viability of Leishmania major promastigotes. resazurin fluorescence viability. inhibition, % at 10 µM. hit rate 9% among 200,000. AID 1063; in the data active = inhibition above about 50%;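 also: promastigotes grown with compound for 44 hours at 28 °C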
Hits are given with their value; . = inactive; ? = inconclusive; / = no result shown. The sample as a whole holds a higher share of hits than the screen did.

SMILES | PolyA inh | Calb FLC | NALP3 yeast inh | NALP1 inh | T cruzi inh | Lmaj promast
CCC(Oc1cc(Cl)ccc1Cl)C(=O)NNC(=O)CCC(=O)O (configuration not stated) | . | . | . | . | . | .
Cc1cc(S(=O)(=O)NCc2ccccc2)ccc1OCC(=O)N1CCOCC1 | . | . | . | . | . | .
COC(=O)c1ccc(NC(=O)c2cn(-c3ccccc3)nc2-c2ccncc2)cc1 | . | . | . | . | 56.3 | .
O=C(Nc1cccc(S(=O)(=O)N2CCCCC2)c1)c1cccs1 | . | . | . | . | . | /
CCOc1ccc(C(c2nnnn2Cc2ccccc2)N2CCN(C(=O)c3ccco3)CC2)cc1 (configuration not stated) | . | . | . | / | . | .
O=C(N/N=C/c1sc(N2CCOCC2)nc1-c1ccccc1)c1ccc(O)cc1 | . | . | . | . | . | .
O=C1CN(S(=O)(=O)c2ccc(Cl)cc2C(F)(F)F)CCN1 | . | . | . | . | . | .
O=C(Cn1c(-c2ccccc2)c[n+]2ccsc12)c1ccccc1 | . | . | . | . | 69 | .
O=C(O)CCCC(=O)N1CCN(c2nc(-c3ccccc3Cl)c3cc(Br)ccc3n2)CC1 | . | . | . | . | . | /
Cc1cc(/C=N/O)c(C)n1-c1ccc(Br)cc1 | . | . | . | . | . | .
CCOC(=O)c1sc(-c2ccccc2)cc1NC(=O)Nc1ccc([N+](=O)[O-])cc1 | . | . | . | . | . | 84.9
O=C(N/C(=C/c1cccc([N+](=O)[O-])c1)C(=O)N1CCCCCC1)c1cccs1 | . | . | . | . | . | 61
Cc1nc(C)n(CC(O)COc2ccc3c(c2)CCC3)n1 (configuration not stated) | . | . | . | . | . | .
COc1cc2c(cc1OC)CN(c1ccc(F)cc1[N+](=O)[O-])CC2 | . | . | . | . | . | /
Cc1cc(NC(=O)C2CC2)ncc1NC(=O)c1ccccn1 | . | . | . | . | . | .
Cc1ccc(C)c(C(C)NC(=S)NCc2ccc(F)cc2)c1 (configuration not stated) | . | . | . | . | . | /
CCOc1cc(CNc2ccccc2)cc(Br)c1OCc1ccc(F)cc1 | . | . | . | 42.7 | . | .
CCC(C)C(=O)Nc1nc(C)c(-c2csc(Nc3cc(OC)ccc3OC)n2)s1 (configuration not stated) | . | . | . | . | . | 57
O=C1CN(C(=O)COC(=O)CNS(=O)(=O)c2ccccc2)c2ccccc2N1 | . | . | . | . | . | .
O=C(Nc1ccccc1)N1CCSc2ccccc21 | . | . | . | . | . | .
CN1CCCN(C(=O)/C=C/c2ccc(Cl)cc2Cl)CC1 | . | . | . | . | . | 99
CN(CCOCCOc1ccc2ccccc2c1)Cc1ccccc1 | . | . | . | . | . | 100
CCOC(=O)[C@@H]1[C@H]2COc3ccc(Br)cc3[C@@H]2N2C(=O)N(c3ccc(OC)cc3)C(=O)[C@@]12C | / | / | . | / | / | /
CCOC(=O)C1(Cc2cccc(OC)c2)CCN(Cc2ccc(OC)c(OC)c2)CC1 | . | . | . | . | . | 91
O/N=C1\CCCc2ccc(Cl)cc21 | . | . | . | . | . | .
SMILES | PolyA inh | Calb FLC | NALP3 yeast inh | NALP1 inh | T cruzi inh | Lmaj promast
O=C1N(Cc2cccc(Cl)c2)C[C@@H]2C[C@@H](c3cccc4cccnc34)N3CCC[C@@]123 | . | . | . | . | . | .
COc1ccc(Cn2nnnc2C(c2ccc(F)cc2)N2CCN(C3CCCC3)CC2)cc1 (configuration not stated) | . | . | . | . | . | .
C=C(C)CN(CC)c1nc(N)c2c(N)nc3c(c2c1C#N)CC(=O)N3C12CC3CC(CC(C3)C1)C2 | . | . | . | . | 56.9 | 90.2
COc1ccccc1NS(=O)(=O)c1cc(NC(=O)c2cccs2)ccc1N1CCCC1 | . | . | . | . | . | 94
O=C1c2[nH]nc(-c3ccccc3O)c2C(c2ccc(F)cc2)N1Cc1ccco1 (configuration not stated) | . | . | . | . | . | 94.4
CCNc1nc(NCC)nc(OCCNS(=O)(=O)c2ccccc2)n1 | . | . | . | / | . | /
CC1=NOC(=O)/C1=C/c1ccc(-c2ccc(Cl)cc2)o1 | / | / | . | . | / | 100
CCOC(=O)C(=O)NNc1cccc(C)c1C | . | . | . | . | . | .
O=C(COc1ccc(-c2ccccc2)cc1)N/N=C/c1ccccc1Br | . | . | . | . | . | .
O=C(/C=C/c1ccoc1)c1ccccc1O | . | . | . | . | . | 76
CCCCN1C(=O)Cc2c1nc(N)c1c(N)nc(N(CCC)CCC)c(C#N)c21 | . | . | / | . | 74.1 | .
O=C(N/N=C/c1ccc(OCc2ccc(F)cc2)cc1)c1ccccc1 | . | . | . | . | . | .
COc1ccc(C(CC(=O)c2ccccc2)CC(=O)c2ccccc2)cc1OC | . | . | . | . | . | 50.8
COc1ccc(CC2(CO)CCN(Cc3cccc(OC)c3OC)CC2)cc1 | . | . | . | . | . | .
Cn1ccnc1SCC(=O)Nc1cc(S(=O)(=O)N2CCOCC2)ccc1Cl | . | . | . | . | . | 62
CC(C(=O)NCC1CCCCC1)N1CCc2ccccc2C1 (configuration not stated) | . | . | . | . | . | .
CN(C)S(=O)(=O)c1ccc(N2CCCC2)c(C(=O)Nc2nc3c(ccc4ccccc43)s2)c1 | . | . | . | . | . | 96.6
Cc1no[n+]([O-])c1COc1cccc(/C=N/Nc2nncn2N)c1 | . | . | . | . | . | /
O=Cc1ccc2ccc3cccnc3c2n1 | . | . | . | . | . | /
CCCn1c(CNc2ccc(Br)cc2)nc2ccccc21 | . | . | . | . | . | 97.4
O=C(CCN1CCC(c2ccccc2)C1)c1ccc2c(c1)OCCO2 (configuration not stated) | . | . | . | . | . | 100.5
CCOC(=O)C1CCCN(CCC(C)c2ccccc2)C1 (configuration not stated) | . | . | . | . | . | 78
CCOC(=O)N1CCC(N2C(=O)c3ccccc3C2Nc2cc(Cl)c(OC)cc2OC)CC1 (configuration not stated) | . | . | . | . | . | 97.3
CC1CCN(CC(O)COCCC23CC4CC(CC(C4)C2)C3)CC1 (configuration not stated) | . | . | . | . | 61 | 95
Cc1ccc(NC(=O)CN(C)S(=O)(=O)c2cccc3nsnc23)cc1 | . | . | . | . | . | .
SMILES | PolyA inh | Calb FLC | NALP3 yeast inh | NALP1 inh | T cruzi inh | Lmaj promast
O=C(COc1ccccc1)OCc1cc(-c2ccco2)on1 | / | / | . | / | / | /
Oc1cccc(O)c1O | / | / | . | / | / | /
CCOC(=O)CNC1CC(=O)N(c2cccc(Cl)c2)C1=O (configuration not stated) | . | . | . | . | . | .
Cc1cc(N2CCN(C)CC2)nc2ccc(NC(=O)c3cccnc3Cl)cc12 | . | . | . | . | . | 99
Cc1cc(C(C)(C)C)ccc1OCCOCCN1CCCC1 | . | . | . | . | 55 | 96
NC(N)=N/N=C/c1ccc(OCc2ccccc2)c(OCc2ccccc2)c1 | . | . | . | . | . | /
